Data reported in ChEMBL document CHEMBL2021780, “Antineoplastic agents. 548. Synthesis of iodo- and diiodocombstatin phosphate prodrugs” (J Nat Prod, 2012).
Converted amounts (≈) assume the structure as drawn. The source made the active and inactive calls. The rule behind the calls is not given here.

Key:
[1] = Displacement of [3H]colchicine from tubulin at 10 uM after 10 mins
In short: (§1)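 [³H]colchicine binding: 1.0 μM tubulin with 5.0 μM [³H]colchicine and compound, incubated 10 min at 37 °C. The tubulin–colchicine complex was separated from unbound label by retention on DEAE-cellulose filters. Result is inhibition of radiolabel binding.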

[2] = test system: NCI-H460; assay: Growth inhibition of human NCI-H460 cells after 48 hrs by sulforhodamine B assay; assay type: functional; conditions: NCI-H460, 48 h
In short: (§2)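 NCI sulforhodamine B assay. Cells were seeded in 5% FBS/RPMI-1640 and incubated 24 h. Serial compound dilutions were then added for 48 h. Cells were fixed with trichloroacetic acid, stained with SRB and read by microplate reader. GI50 is the concentration giving 50% reduction in net protein increase, calculated from optical density data.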

[3] = test system: HUVEC; assay: Antiangiogenic activity in HUVEC assessed as cell growth at 0.0001 ug/ml after 24 hrs by sulforhodamine B assay relative to control; assay type: functional, Homo sapiens; conditions: Homo sapiens, HUVEC, 24 h; read-out: Activity
[4] = test system: DU-145; assay: Growth inhibition of human DU145 cells after 48 hrs by sulforhodamine B assay; assay type: functional; conditions: DU-145, 48 h; in short: as §2
[5] = test system: P388; assay: Growth inhibition of mouse P388 cells after 48 hrs by Z1 Beckman/Coulter particle counter analysis; assay type: functional; conditions: P388, 48 h, read-out: ED50 (the source's name)
In short: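 Mouse P388 leukemia cells were incubated 24 h in 10% horse serum/Fisher medium, then exposed 48 h to serial compound dilutions. ED50 was calculated from cell counts on a Coulter Z1 particle counter.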

[6] = test system: HUVEC; assay: Antiangiogenic activity in HUVEC assessed as reduction of cord length at 0.0001 ug/ml after 24 hrs by matrigel assay relative to control; assay type: functional, Homo sapiens; parameters: scale not given: the % may be the effect or the level left
In short: (§3)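 Matrigel was polymerised in wells (15 min rt, then 30 min 37 °C). HUVECs (2 × 10⁵ cells/mL) were added with compound and incubated 24 h, then imaged by inverted microscope. Cord length and junction number were scored semi-quantitatively versus untreated control (− none to +++ same as control).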

[7] = test system: HUVEC; assay: Antiangiogenic activity in HUVEC assessed as reduction of cord length at 0.01 ug/ml after 24 hrs by matrigel assay relative to control; assay type: functional
In short: (§4)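 Commercial HUVECs grown in EGM-2 were seeded at 2 × 10⁵ cells/mL onto Matrigel, which had been polymerized 15 min at rt and then 30 min at 37 °C, per NCI DTP protocol. Compound was added and cells were incubated 24 h, then imaged by inverted microscopy. Cord length and junction number were scored against untreated control on a scale from − (none) to +++ (same as control), with ++ = 50% of control.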

[8] = test system: HUVEC; assay: Antiangiogenic activity in HUVEC assessed as cell growth inhibition after 48 hrs by sulforhodamine B assay; assay type: functional, cell-based; conditions: Homo sapiens
In short: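 HUVECs were grown in EGM-2 medium and tested with the standard SRB growth assay following NCI Developmental Therapeutics Program Matrigel antiangiogenesis protocols. IC50 (concentration causing 50% inhibition) was calculated from plotted data.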

[9] = test system: HUVEC; assay: Antiangiogenic activity in HUVEC assessed as cell growth at 0.00001 ug/ml after 24 hrs by sulforhodamine B assay relative to control; assay type: functional; conditions: Homo sapiens, read-out: Activity
[10] = test system: HUVEC; assay: Antiangiogenic activity in HUVEC assessed as reduction of number of junctions at 0.01 ug/ml after 24 hrs by matrigel assay relative to control; assay type: functional; in short: as §4
[11] = test system: KM-20L2; assay: Growth inhibition of human KM20L2 cells after 48 hrs by sulforhodamine B assay; assay type: functional; conditions: KM-20L2, 48 h; in short: as §2
[12] = test system: HUVEC; assay: Antiangiogenic activity in HUVEC assessed as reduction of number of junctions at 0.0001 ug/ml after 24 hrs by matrigel assay relative to control; assay type: functional, Homo sapiens; parameters: scale not given: the % may be the effect or the level left; in short: as §3
[13] = test system: HUVEC; assay: Antiangiogenic activity in HUVEC assessed as cell growth at 0.01 ug/ml after 24 hrs by sulforhodamine B assay relative to control; assay type: functional, Homo sapiens; conditions: for growth at 0.01 µg/mL: Homo sapiens, HUVEC, 24 h, read-out: Activity
[14] = Inhibition of purified tubulin assembly after 20 mins
In short: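 Purified tubulin at 10 μM in 0.8 M monosodium glutamate (pH 6.6), 0.4 mM GTP and 4% (v/v) DMSO, with varying compound concentrations. Extent of assembly was measured after 20 min at 30 °C.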

[15] = test system: HUVEC; assay: Antiangiogenic activity in HUVEC assessed as reduction of number of junctions at 0.001 ug/ml after 24 hrs by matrigel assay relative to control; assay type: functional; conditions: Homo sapiens; in short: as §4
[16] = test system: Cryptococcus neoformans; assay: Antifungal activity against Cryptococcus neoformans ATCC 90112 by broth microdilution method
[17] = test system: SF-268; assay: Growth inhibition of human SF268 cells after 48 hrs by sulforhodamine B assay; assay type: functional; conditions: SF-268, 48 h; in short: as §2
[18] = test system: BXPC-3; assay: Growth inhibition of human BxPC3 cells after 48 hrs by sulforhodamine B assay; assay type: functional; conditions: BXPC-3, 48 h; in short: as §2
[19] = test system: HUVEC; assay: Antiangiogenic activity in HUVEC assessed as cell growth at 0.001 ug/ml after 24 hrs by sulforhodamine B assay relative to control; assay type: functional, Homo sapiens; conditions: Homo sapiens, HUVEC, 24 h; read-out: Activity
[20] = Displacement of [3H]colchicine from tubulin at 1 uM after 10 mins; in short: as §1
[21] = test system: MCF7; assay: Growth inhibition of human MCF7 cells after 48 hrs by sulforhodamine B assay; assay type: functional; conditions: MCF7, 48 h; in short: as §2
[22] = test system: SW-1736; assay: Growth inhibition of human SW1736 cells after 48 hrs by sulforhodamine B assay; assay type: functional; conditions: SW-1736, 48 h
[23] = test system: Micrococcus luteus; assay: Antibacterial activity against Micrococcus luteus Presque Isle 456 by broth microdilution method; assay type: functional
In short: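 Broth microdilution per NCCLS bacterial (M7-A5) and yeast standards. Compounds were reconstituted in sterile DMSO and diluted in the appropriate medium just before testing. MIC is the lowest concentration giving complete inhibition of visible growth (optically clear). Assays were repeated on separate days.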

[24] = Growth inhibition of human KAT4 cells after 48 hrs by sulforhodamine B assay; assay type: functional; conditions: KAT-4, 48 h
[25] = test system: HUVEC; assay: Antiangiogenic activity in HUVEC assessed as reduction of cord length at 0.001 ug/ml after 24 hrs by matrigel assay relative to control; assay type: functional; conditions: Homo sapiens; in short: as §4
[26] = test system: SK-N-SH; assay: Growth inhibition of human SK-N-SH cells after 48 hrs by sulforhodamine B assay; assay type: functional; in short: as §2
[27] = test system: Neisseria gonorrhoeae; assay: Antibacterial activity against Neisseria gonorrhoeae ATCC 49226 by broth microdilution method; assay type: functional
In short: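 Broth microdilution followed NCCLS standard methods. Compounds were reconstituted in sterile DMSO and diluted in the appropriate medium immediately before testing. MIC was taken as the lowest concentration giving no visible growth (optically clear). Assays were repeated on separate days.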

[28] = Solubility of the compound in water; assay type: physicochemical; conditions: buffer
In short: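 Solubility expressed as amount dissolving in 1 mL H₂O at 25 °C.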

[29] = test system: IMR-32; assay: Growth inhibition of human IMR32 cells after 48 hrs by sulforhodamine B assay; assay type: functional; conditions: IMR-32, 48 h; in short: as §2
[30] = test system: HUVEC; assay: Antiangiogenic activity in HUVEC assessed as cell growth at 0.1 ug/ml after 24 hrs by sulforhodamine B assay relative to control; assay type: functional, Homo sapiens
[31] = test system: SK-N-AS; assay: Growth inhibition of human SK-N-AS cells after 48 hrs by sulforhodamine B assay; assay type: functional; in short: as §2
[32] = test system: HUVEC; assay: Antiangiogenic activity in HUVEC assessed as reduction of number of junctions at 0.1 ug/ml after 24 hrs by matrigel assay relative to control; assay type: functional, cell-based; conditions: Homo sapiens; in short: as §4
[33] = test system: HUVEC; assay: Antiangiogenic activity in HUVEC assessed as reduction of number of junctions at 0.00001 ug/ml after 24 hrs by matrigel assay relative to control; assay type: functional, cell-based; conditions: Homo sapiens; in short: as §4
[34] = test system: HUVEC; assay: Antiangiogenic activity in HUVEC assessed as reduction of cord length at 0.00001 ug/ml after 24 hrs by matrigel assay relative to control; assay type: functional, cell-based; conditions: Homo sapiens; in short: as §4
[35] = test system: HUVEC; assay: Antiangiogenic activity in HUVEC assessed as reduction of cord length at 0.1 ug/ml after 24 hrs by matrigel assay relative to control; assay type: functional, cell-based; conditions: Homo sapiens; in short: as §4

| Structure (SMILES) | inhibition [1] [%] | GI50 [2] [ng/mL] | growth at 0.0001 µg/mL [3] [%] | GI50 [4] [ng/mL] | EC50 [5] [ng/mL] | Activity ([7]; Homo sapiens) | IC50 [8] [ng/mL] | growth at 10 pg/mL [9] [%] | Activity ([10]; Homo sapiens) | GI50 [11] [ng/mL] | growth at 0.01 µg/mL [13] [%] | IC50 [14] [nM] | Activity [15] | GI50 [17] [ng/mL] | GI50 [18] [ng/mL] | growth at 0.001 µg/mL [19] [%] | GI50 [21] [ng/mL] | GI50 [22] [ng/mL] | GI50 [24] [ng/mL] | Activity [25] | further results |
| --- | --- | --- | --- | --- | --- | --- | --- | --- | --- | --- | --- | --- | --- | --- | --- | --- | --- | --- | --- | --- | --- |
| COc1ccc(/C=C\c2cc(I)c(OC)c(OC)c2)cc1O [IODOCOMBSTATIN] | 100 | 0.29 (≈ 0.704 nM) | 18 | 0.18 (≈ 0.437 nM) | 2 (≈ 4.85 nM) | Active | 0.04 (≈ 0.097 nM) | 90 | Active | 328 (≈ 796 nM) | 14 | 2500 | Active | 0.18 (≈ 0.437 nM) | 48 (≈ 116 nM) | 14 | 0.22 (≈ 0.534 nM) | 2200 (≈ 5340 nM) | 89 (≈ 216 nM) | Active | Activity [6]: 75%; Activity [12]: 75%; MIC [16]: 64000 ng/mL (≈ 155000 nM); inhibition [20]: 78%; MIC [23]: 2000 ng/mL (≈ 4850 nM) |
| COc1ccc(/C=C\c2cc(I)c(OC)c(I)c2)cc1OP(=O)([O-])[O-].[K+].[K+] | – | 46 | 96 | 28 | 3.4 | – | 4.9 | – | – | – | – | – | – | 53 | 440 | 88 | 50 | > 10000 | 380 | – | GI50 [26]: 7.5 ng/mL; MIC [27]: < 500 ng/mL; solubility [28]: 22 mg/mL; Activity [7]: 75%; GI50 [29]: 81 ng/mL; Activity [10]: 75%; Activity [30]: 15%; Activity [13]: 33%; GI50 [31]: 2 ng/mL |
| COc1ccc(/C=C\c2cc(I)c(OC)c(I)c2)cc1O | 100 | 3.4 (≈ 6.69 nM) | 84 | 2.1 (≈ 4.13 nM) | 2.8 (≈ 5.51 nM) | Active | 0.28 (≈ 0.551 nM) | 87 | Active | 150 (≈ 295 nM) | 4 | 1500 | Active | 3.6 (≈ 7.09 nM) | 38 (≈ 74.8 nM) | 8 | 2.7 (≈ 5.31 nM) | 1200 (≈ 2360 nM) | 39 (≈ 76.8 nM) | Active | Activity ([6]; Homo sapiens): inactive; Activity ([12]; Homo sapiens): inactive; inhibition [20]: 95%; MIC [23]: 4000 ng/mL (≈ 7870 nM) |
| COc1ccc(/C=C\c2cc(I)c(OC)c(OC)c2)cc1OP(=O)(O)O | – | – | – | – | – | Active | – | – | Active | – | – | – | Active | – | – | – | – | – | – | Active | Activity ([6]; Homo sapiens): inactive; Activity [32]: Active; Activity [33]: inactive; Activity ([12]; Homo sapiens): inactive; Activity [34]: inactive; Activity [35]: Active |
